Test [1] concerns Mus musculus. Briefly: tested for its effect on spermatogenic index 3 days after single oral dose (30 mg/kg). The class given is functional. Summed up: (§1)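 Male CD-1 (ICR)BR outbred Swiss albino mice, 5/dose, single oral gavage dose (10 mL/kg) on day 0 in acetate buffer pH 5 or Tween-20-based vehicle; killed 72 h later. Testis cross-sections scored histologically on a 0–6 spermatogenic index (Sertoli only to >100 late spermatids/tubule). Reported as % reduction versus vehicle control; Dunnett's one-tailed t-test.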

In test [2] the test system is Mus musculus. Briefly: tested for its effect on spermatogenic index 3 days after single oral dose (90 mg/kg). The class given is functional. Summed up: as §1
In test [3] the test system is Mus musculus. The test is described as follows: tested for its effect on testes weight 3 days after single oral dose (90 mg/kg). The class given is functional, Testis. Summed up: (§2)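 Male CD-1 (ICR)BR outbred Swiss albino mice, 5/dose, given one oral gavage dose (10 mL/kg) on day 0 in 0.15 M acetate buffer pH 5, ethanol/Tween-20/water (3:7:90), or 1% Tween-20 in water; vehicle and positive-control groups in each assay. Killed by CO2 72 h later; testes weighed. Expressed as % reduction versus vehicle control; Dunnett's one-tailed t-test.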

Test [4] concerns Mus musculus. Briefly: Tested for its effect on testes weight 3 days after single oral dose (10 mg/kg). The class given is functional, Testis. Summed up: (§3)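 CD-1 outbred Swiss albino male mice, 5 per dose, single gavage on day 0 at 10 mL/kg. Vehicle was 0.15 M acetate buffer pH 5, ethanol/Tween-20/water (3:7:90), or 1% Tween-20 in water. CO2 euthanasia 72 h later. Testes weighed and histologically scored (spermatogenic index 0–6). Values are % reduction versus the assay's vehicle control. Positive control was 30 mg/kg of the parent compound. Significance by Dunnett's one-tailed t-test, p < 0.05.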

Test [5] concerns Mus musculus. Briefly: Tested for its effect on spermatogenic index 3 days after single oral dose (10 mg/kg),. The class given is functional. The method in brief: as §3
In test [6] the test system is Mus musculus. Briefly: tested for its effect on testes weight 3 days after single oral dose (30 mg/kg). The class given is functional, Testis. Summed up:
as §2

In test [7] the test system is Mus musculus. The test is described as follows: Tested for its effect on pregnancy index of male CD-1 mice when dosed with 15 mg/kg (Dunnett's one-tailed t-test, p<0.05). The class given is functional. Summed up:
(§4)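 Male CD-1 mice (8–10/group) gavaged daily for 35 days, vehicle 1% Tween-20 in water, 10 mL/kg. From the day after the last dose, each male was housed with two females for up to 5 days, with vaginal copulatory plugs checked each morning. Pregnancy index is litters born per number of females.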

The test system of test [8] is Mus musculus. The test is described as follows: Tested for its effect on pregnancy index of male CD-1 mice when dosed with 3.75 mg/kg Data are means +/-standard error of the mean (n=4). The class given is functional. Summed up:
as §4

In test [9] the test system is Mus musculus. The test is described as follows: Tested for its effect on pregnancy index of male CD-1 mice when dosed with 7.5 mg/kg (Dunnett's one-tailed t-test, p<0.05). The class given is functional. Summed up: as §4
Test [10] concerns Mus musculus. The test is described as follows: Tested for its effect on testes weight of male CD-1 mice when dosed with 15 mg/kg (Dunnett's one-tailed t-test, p<0.05). The class given is functional, Testis. The method in brief: (§5)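 Male CD-1 mice gavaged daily for 35 days in 1% Tween-20 in water at 10 mL/kg. Half of each group was killed 7 days after the last dose; testes were weighed and sectioned for histology. Spermatogenic index was scored 0–6 from the cell types and late spermatids per tubule. Mean ± SEM; Dunnett's one-tailed t-test versus control.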

For test [11], the system named is Mus musculus. Briefly: Tested for its effect on testes weight of male CD-1 mice when dosed with 3.75 mg/kg Data are means +/-standard error of the mean (n=4). The class given is functional, Testis. The method in brief:
as §5

For test [12], the system named is Mus musculus. Briefly: Tested for its effect on testes weight of male CD-1 mice when dosed with 7.5 mg/kg (Dunnett's one-tailed t-test, p<0.05). The class given is functional, Testis. Summed up: as §5
The subject of test [13] is Mus musculus. The test is described as follows: Tested for its effect on spermatogenic index of male CD-1 mice when dosed with 15 mg/kg (Dunnett's one-tailed t-test, p<0.05). The class given is functional. The method in brief:
as §5

Test [14] deals with Mus musculus. Briefly: Tested for its effect on spermatogenic index of male CD-1 mice when dosed with 3.75 mg/kg Data are means +/-standard error of the mean (n=4). The class given is functional. Summed up: as §5
The test system of test [15] is Mus musculus. Briefly: Tested for its effect on spermatogenic index of male CD-1 mice when dosed with 7.5 mg/kg (Dunnett's one-tailed t-test, p<0.05). The class given is functional. Summed up: as §5
In test [16] the test system is Mus musculus. Briefly: Tested for its effect on spermatogenic index 3 days after single sub cutaneous dose (10 mg/kg). The class given is functional. The method in brief: (§6)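 Single subcutaneous injection, 10 mL/kg, to male CD-1 mice (5 per dose) in ethanol/Tween-20/water (3:7:90, v/v/v) on day 0. Mice were killed at 72 h; testes were weighed and histology scored for spermatogenic index (0–6). Results are % reduction from the vehicle control, with a 30 mg/kg positive control group. Dunnett's one-tailed t-test.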

For test [17], the system named is Mus musculus. The test is described as follows: Tested for its effect on testes weight 3 days after single oral dose (30 mg/kg). The class given is functional, Testis. Summed up: as §3
The test system of test [18] is Mus musculus. The test is described as follows: Tested for its effect on testes weight 3 days after single sub cutaneous dose (30 mg/kg). The class given is functional, Testis. The method in brief:
as §6

Test [19] concerns Mus musculus. The test is described as follows: Tested for its effect on testes weight 3 days after single sub cutaneous (10 mg/kg). The class given is functional, Testis. Summed up: as §6
Test [20] relates to Mus musculus. Briefly: Tested for its effect on testes weight 3 days after single sub cutaneous dose (3 mg/kg). The class given is functional, Testis. The method in brief: as §6
Test [21] has as its system Mus musculus. The test is described as follows: Tested for its effect on spermatogenic index 3 days after single oral dose (10 mg/kg). The class given is functional. Summed up:
(§7)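 Male CD-1 (ICR) mice, 7 weeks old on arrival, 5 per dose, single gavage of 10 mL/kg on day 0. Vehicle was 0.15 M acetate buffer pH 5, ethanol/Tween-20/water 3:7:90, or 1% Tween-20. Mice were killed with CO2 at 72 h and testes weighed and scored for spermatogenic index (0–6 scale). Results are % reduction versus the vehicle control. Dunnett's one-tailed t-test.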

For test [22], the system named is Mus musculus. Briefly: Tested for its effect on spermatogenic index 3 days after single oral dose (3 mg/kg). The class given is functional. Summed up: as §7
Test [23] relates to Mus musculus. The test is described as follows: Tested for its effect on spermatogenic index 3 days after single oral dose (30 mg/kg). The class given is functional. The method in brief:
as §3

The test system of test [24] is Mus musculus. Briefly: Tested for its effect on spermatogenic index 3 days after single oral dose (90 mg/kg). The class given is functional. The method in brief: as §3
Test [25] has as its system Mus musculus. The test is described as follows: Tested for its effect on spermatogenic index 3 days after single oral dose (90 mg/kg),. The class given is functional. Summed up:
as §3

The subject of test [26] is Mus musculus. The test is described as follows: Tested for its effect on mouse testes weight 3 days after single oral dose (30 mg/kg). The class given is functional, Testis. The method in brief: as §3
Test [27] has as its system Mus musculus. Briefly: Tested for its effect on spermatogenic index 3 days after single oral dose (30 mg/kg) in mice. The class given is functional. Summed up: as §3
The test system of test [28] is Mus musculus. The test is described as follows: Tested for its effect on spermatogenic index 3 days after single oral dose (90 mg/kg) in mice. The class given is functional. The method in brief: as §3
Test [29] has as its system Mus musculus. Briefly: Tested for its effect on mouse testes weight 3 days after single oral dose (10 mg/kg). The class given is functional, Testis. The method in brief: as §3
In test [30] the test system is Mus musculus. Briefly: Tested for its effect on mouse testes weight 3 days after single oral dose (3 mg/kg). The class given is functional, Testis. The method in brief:
as §3

Test [31] relates to Mus musculus. The test is described as follows: Tested for its effect on mouse testes weight 3 days after single oral dose (90 mg/kg). The class given is functional, Testis. Summed up: as §3
Test [32] relates to Mus musculus. The test is described as follows: Tested for its effect on spermatogenic index 3 days after single oral dose (10 mg/kg) in mice. The class given is functional. Summed up: as §3
The subject of test [33] is Mus musculus. The test is described as follows: Tested for its effect on spermatogenic index 3 days after single oral dose (3 mg/kg) in mice. The class given is functional. The method in brief: as §3

Where “and” joins values, the source holds several entries; their conditions need not be identical. Identical values can stand only once.

Turning to `CCN1CC[C@H]2[C@H](c3ccc(C)cc3C)c3cc(C)ccc3[C@H]2C1.Cl`, the Reduction with Mus musculus [1] amounted to 3%; in the test with Mus musculus [2] it was 30%; in the test with Mus musculus [3] it was 11%; in the test with Mus musculus [4], 1%; in the test on Mus musculus [5], 0%; in the test on Mus musculus [6], 6%.

For the molecule `CCN1CC[C@H]2[C@H](c3ccc(C(=O)OC)cc3)c3cc(C)ccc3[C@H]2C1.Cl`, the values for the Pregnancy index in the test with Mus musculus [7], in the test with Mus musculus [8] and with Mus musculus [9] were 0, 16 and 2, respectively. In addition, the Testes weight in the test on Mus musculus [10] was 108.94 mg; in the test on Mus musculus [11], 219.08 mg; in the test with Mus musculus [12], 114.7 mg. For the same molecule, the Spermatogenic index in the test with Mus musculus [13] is listed as 1.6; in the test on Mus musculus [14], 5.5; in the test on Mus musculus [15], 3. Also, the Reduction with Mus musculus [16] was 28%; in the test on Mus musculus [4], 17%; in the test with Mus musculus [17] it was 32% and 30%; in the test on Mus musculus [18] it was 19%; in the test on Mus musculus [19], 1%; with Mus musculus [20] it was 10%. Moreover, the Reduction was 27% in the test on Mus musculus [21]; 5% in the test with Mus musculus [22]; 57% and 46% and 61% in the test with Mus musculus [23]; 68% in the test on Mus musculus [24]; -5% in the test with Mus musculus [25].

As to `Cc1ccc([C@H]2c3cc(C)ccc3[C@H]3CN(C)CC[C@@H]23)cc1.Cl`, the Reduction is recorded as 12% in the test on Mus musculus [26] and 7% in the test on Mus musculus [27].

For the molecule `CCN1CC[C@H]2[C@H](c3ccc(OC)cc3)c3cc(C)ccc3[C@H]2C1.Cl`, the Reduction is -5% in the test with Mus musculus [28]; -17% with Mus musculus [29]; -7% in the test on Mus musculus [30]; 5% in the test with Mus musculus [31]; -6% in the test with Mus musculus [32]; 2% in the test with Mus musculus [33].

The values above are taken from ChEMBL document CHEMBL1128250, “Structure-activity studies of 2,3,4,4a,5,9b-hexahydroindeno[1,2-c]pyridines as antispermatogenic agents for male contraception” (1995).
